ChEMBL document CHEMBL1773052, “3-Trifluoromethylquinoxaline N,N'-dioxides as anti-trypanosomatid agents. Identification of optimal anti-T. cruzi agents and mechanism of action studies” (J Med Chem, 2011)
Calls of active or inactive are those of the source. No cut-off for these calls is given here.

Columns and labels:
[1] = system: Trypanosoma cruzi; test: Antitrypanosomal activity against Trypanosoma cruzi Tulahuen 2 epimastigotes assessed as growth inhibition at 25 uM after 5 days relative to control; type: functional; conditions: Tulahuen 2, 120 h, read-out: GI
How it was run: (§1)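 Epimastigotes grown axenically at 28 °C in BHI-tryptose + 5% FBS; a 10-day stationary culture was inoculated to 1 × 10⁶ cells/mL. Drug added from DMSO stock, final DMSO ≤0.4%, vehicle control. A600 read daily. PGI on day 5 corrects for day-0 absorbance, relative to control. […] Three independent experiments.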

[2] = system: Trypanosoma cruzi; test: Antitrypanosomal activity against Trypanosoma cruzi Tulahuen 2 epimastigotes assessed as growth inhibition after 5 days; type: functional; conditions: Tulahuen 2, 120 h, read-out: ID50; how it was run: as §1
[3] = Cytotoxicity against mouse J774 cells; type: cell-based; conditions: read-out: ID50 (the source's name)
[4] = Selectivity index, ratio of ID50 for mouse J774 cells to ID50 for Trypanosoma cruzi Tulahuen 2 epimastigotes; type: toxicity, cell-based; conditions: J774 cells versus Trypanosoma cruzi Tulahuen 2 epimastigotes, read-out: Selectivity Index
[5] = system: Trypanosoma cruzi; test: Antitrypanosomal activity against Trypanosoma cruzi CL Brener clone epimastigotes assessed as cell death at 25 uM after 2 days by MTT assay relative to control; type: functional
How it was run: (§2)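 Epimastigotes of each strain taken in exponential growth in BHI-tryptose with 5% FBS, 1 mL per well. Compounds added from DMSO and kept 2 days at 28 °C. Cells washed twice and resuspended in PBS-glucose (5.5 mM), then given 0.4 mg/mL MTT for 4 h at 28 °C. Lysis in SDS-isopropanol, OD read. Triplicate wells, six growth controls. PCyt taken against control, corrected for medium-only wells.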

[6] = system: Trypanosoma cruzi; test: Antitrypanosomal activity against Trypanosoma cruzi Y epimastigotes assessed as cell death at 25 uM after 2 days by MTT assay relative to control; type: functional; how it was run: as §2
[7] = system: Trypanosoma cruzi; test: Antitrypanosomal activity against Trypanosoma cruzi Colombiana epimastigotes assessed as cell death at 25 uM after 2 days by MTT assay relative to control; type: functional; how it was run: as §2
[8] = system: Leishmania braziliensis; test: Antileishmanial activity against Leishmania braziliensis MHOM/BR/00/LTB300 promastigotes assessed as cell death after 2 days by MTT assay; type: functional; conditions: MHOM/BR/00/LTB300, 48 h, read-out: ID50 (the source's name)
How it was run: (§3)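 Parasites in exponential growth, in BHI-tryptose + 5% FBS for T. cruzi or RPMI + 5% FBS for L. braziliensis, 28 °C, 24-well plates. Compounds in DMSO; miltefosine in ethanol. 2-day exposure, two PBS-glucose (5.5 mM) washes, then MTT 0.4 mg/mL for 4 h at 28 °C. SDS-isopropanol lysis, OD read. Triplicates, six growth controls.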

[9] = system: Trypanosoma cruzi; test: Antitrypanosomal activity against Trypanosoma cruzi CL Brener clone epimastigotes assessed as cell death after 2 days by MTT assay; type: functional; conditions: 48 h, read-out: ID50 (the source's name); how it was run: as §3
[10] = system: Trypanosoma cruzi; test: Antitrypanosomal activity against Trypanosoma cruzi Y epimastigotes assessed as cell death after 2 days by MTT assay; type: functional; conditions: 48 h, read-out: ID50 (the source's name); how it was run: as §3
[11] = system: Trypanosoma cruzi; test: Antitrypanosomal activity against Trypanosoma cruzi Colombiana epimastigotes assessed as cell death after 2 days by MTT assay; type: functional; conditions: 48 h, read-out: ID50 (the source's name); how it was run: as §3
[12] = system: Trypanosoma cruzi; test: Antitrypanosomal activity against Trypanosoma cruzi CL Brener clone trypomastigotes in parasite infected BALB/c mouse blood assessed as parasite lysis at 250 ug/ml after 24 hrs relative to control; type: functional
How it was run: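 Blood from BALB/c mice 7 days post-infection, taken by cardiac puncture into 3.8% sodium citrate (7:3). Compounds dissolved in DMSO, diluted in PBS to 100 or 250 μg/mL. 10 μL mixed with 100 μL infected blood (~10⁶ parasites/mL), in triplicate. Shaken 10 min at RT, held 4 °C for 24 h. Parasites counted by microscopy; gentian violet 250 μg/mL as standard.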

[13] = system: Trypanosoma cruzi; test: Inhibition of mitochondrial dehydrogenase activity in Trypanosoma cruzi Y epimastigotes at 20 uM up to 120 mins by MTT assay
How it was run: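 Y-strain epimastigotes, 10⁶ per well in 500 μL medium, treated with 20 μM compound at 28 °C, untreated wells as time-matched controls. At each time point cells counted, then MTT (50 μL of 5 mg/mL in PBS) added for 4 h. Stopped with acidic isopropanol, A570 read. Activity given as percent of untreated control.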

[14] = system: Trypanosoma cruzi; test: Inhibition of mitochondrial dehydrogenase activity in Trypanosoma cruzi Y epimastigotes assessed as reduction of acetate excretion at 5 uM […] by NMR analysis
How it was run: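 Y-strain epimastigotes treated 2 days with 5 μM compound, 5 mL then centrifuged at 1500g for 10 min at 4 °C. Parasite-free supernatant stored at −20 °C. Before NMR, 0.3 mL supernatant mixed with 0.1 mL DMF (10 mM, internal standard) and 0.1 mL D₂O. Excreted metabolites compared with parasite-free medium control, expressed relative to DMF. Three experiments.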

[15] = system: Trypanosoma cruzi; test: Inhibition of mitochondrial dehydrogenase activity in Trypanosoma cruzi Y epimastigotes assessed as reduction of succinate excretion […] by NMR analysis

SMILES | IC50 [2] [µM] | inhibition of growth at 25 µM [1] [%] | further results
Cc1c(C(=O)Nc2ccccc2)[n+]([O-])c2ccccc2[n+]1[O-] | – | 10 | Activity [5]: 32%; Activity [6]: 0%; Activity [7]: 24%; IC50 [8]: > 50 µM
Cc1c(C(=O)c2ccccc2)[n+]([O-])c2cc(F)c(F)cc2[n+]1[O-] | 4.2 | 92 | Activity [5]: 92%; IC50 [9]: 16.2 µM; Activity [6]: 89%; IC50 [10]: 18.3 µM; Activity [7]: 98%; IC50 [11]: 4.5 µM; IC50 [8]: 20.4 µM
Cc1ccc2c(c1)[n+]([O-])c(C(F)F)c(C(=O)c1ccccc1)[n+]2[O-] | 25 | 50.8 | –
CN(C)c1ccc(C(=C2C=CC(=[N+](C)C)C=C2)c2ccc(N(C)C)cc2)cc1.[Cl-] [GENTIAN VIOLET] | – | – | Activity [12]: 100%
CCOC(=O)c1c(-c2ccccc2)[n+]([O-])c2cc(Cl)ccc2[n+]1[O-] | 12.5 | 88 | –
CCOC(=O)c1c(-c2ccccc2)[n+]([O-])c2cc(Cl)c(Cl)cc2[n+]1[O-] | 11.3 | 99 | Activity [5]: 94%; IC50 [9]: 16.4 µM; Activity [6]: 100%; IC50 [10]: 7.1 µM; Activity [7]: 100%; IC50 [8]: 3 µM
CC(C)(C)C(=O)c1c(C(F)(F)F)[n+]([O-])c2ccccc2[n+]1[O-] | – | 26 | CC50 [3]: 8.7 µM; selectivity ratio [4]: < 0.3
O=C(c1ccccc1)c1c(C(F)F)[n+]([O-])c2cc(F)ccc2[n+]1[O-] | 6.3 | 100 | –
O=C(c1ccccc1)c1c(C(F)(F)F)[n+]([O-])c2ccccc2[n+]1[O-] | 0.9 | 100 | Activity [5]: 97%; IC50 [9]: 3.1 µM; Activity [6]: 100%; IC50 [10]: 4 µM; Activity [7]: 100%; IC50 [8]: 1 µM; inhibition [13]: Active
CC1CS(=O)(=O)CCN1/N=C/c1ccc([N+](=O)[O-])o1 (stereo unspecified) [NIFURTIMOX] | 7.7 | 100 | IC50 [9]: 4.9 µM; IC50 [10]: 9.7 µM; IC50 [11]: 3.4 µM; selectivity ratio [4]: 41; inhibition [13]: inactive
Cc1c(Sc2ccccc2)[n+]([O-])c2cc(Cl)c(Cl)cc2[n+]1[O-] | 6.5 | 93 | Activity [5]: 98%; IC50 [9]: < 1 µM; Activity [6]: 100%; IC50 [10]: 2.9 µM; Activity [7]: 100%; IC50 [11]: 1.7 µM; IC50 [8]: 1.4 µM; inhibition [13]: Active; inhibition [14]: Active; inhibition [15]: Active
O=C(c1ccco1)c1c(C(F)(F)F)[n+]([O-])c2ccc(C(F)(F)F)cc2[n+]1[O-] | 4.8 | 100 | –
CC(C)C(=O)c1c(C(F)(F)F)[n+]([O-])c2ccccc2[n+]1[O-] | > 2.5 | 100 | –
O=C(c1cccc2ccccc12)c1c(C(F)(F)F)[n+]([O-])c2cc(F)c(F)cc2[n+]1[O-] | 3.9 | 100 | –
CCCCCCCCCCCCCCCCOP(=O)([O-])OCC[N+](C)(C)C [MILTEFOSINE] | – | – | IC50 [8]: 9 µM
CC(C)(C)C(=O)c1c(C(F)(F)F)[n+]([O-])c2cc(F)c(F)cc2[n+]1[O-] | 4.9 | 100 | CC50 [3]: 16.2 µM; selectivity ratio [4]: < 0.6
COC(=O)c1c(C)[n+]([O-])c2ccccc2[n+]1[O-] | – | 24 | Activity [5]: 59%; Activity [6]: 0%; Activity [7]: 60%; IC50 [8]: > 50 µM
CC(C)C(=O)c1c(C(F)(F)F)[n+]([O-])c2cc(F)c(F)cc2[n+]1[O-] | – | 23.6 | CC50 [3]: 11.5 µM; selectivity ratio [4]: < 0.5
O=C(c1ccccc1)c1c(C(F)F)[n+]([O-])c2cc(Cl)c(Cl)cc2[n+]1[O-] | 4.7 | 100 | –
COc1ccc2c(c1)[n+]([O-])c(C(F)F)c(C(=O)c1ccccc1)[n+]2[O-] | 10 | 100 | –
Cc1c(C(=O)c2ccccc2)[n+]([O-])c2cc(Cl)c(Cl)cc2[n+]1[O-] | 11.8 | 91 | –

Continued by falling IC50 [2], values first:

IC50 [2] [µM] | SMILES | inhibition of growth at 25 µM [1] [%] | further results
3.5 | COc1ccc2c(c1)[n+]([O-])c(C(F)(F)F)c(C(=O)c1ccccc1)[n+]2[O-] | 98 | –
3.3 | CCOC(=O)c1c(-c2ccccc2)[n+]([O-])c2cc(F)c(F)cc2[n+]1[O-] | 100 | –
3 | O=C(c1ccccc1)c1c(C(F)(F)F)[n+]([O-])c2cc(Cl)ccc2[n+]1[O-] | 90 | –
3 | CC(=O)c1c(C(F)(F)F)[n+]([O-])c2ccccc2[n+]1[O-] | 100 | CC50 [3]: 8.55 µM; selectivity ratio [4]: 2.8
2.8 | O=C(c1cccs1)c1c(C(F)(F)F)[n+]([O-])c2cc(F)c(F)cc2[n+]1[O-] | 100 | –
2.5 | O=C(c1ccc(Cl)cc1)c1c(C(F)(F)F)[n+]([O-])c2cc(F)c(F)cc2[n+]1[O-] | 100 | –
2.4 | O=C(c1ccco1)c1c(C(F)(F)F)[n+]([O-])c2ccccc2[n+]1[O-] | 100 | CC50 [3]: 7.13 µM; selectivity ratio [4]: 3
1.6 | O=C(c1ccc(Cl)cc1)c1c(C(F)(F)F)[n+]([O-])c2ccccc2[n+]1[O-] | 100 | CC50 [3]: 8.5 µM; selectivity ratio [4]: 5.3
1.4 | O=C(c1cccc2ccccc12)c1c(C(F)(F)F)[n+]([O-])c2ccccc2[n+]1[O-] | 100 | CC50 [3]: 7.92 µM; selectivity ratio [4]: 5.5
1.4 | CC(C)C(=O)c1c(C(F)(F)F)[n+]([O-])c2cc(Cl)c(Cl)cc2[n+]1[O-] | 100 | –
1.4 | Cc1cc2c(cc1C)[n+]([O-])c(C(F)(F)F)c(C(=O)c1ccccc1)[n+]2[O-] | 72 | –
1.3 | Cc1ccc2c(c1)[n+]([O-])c(C(F)(F)F)c(C(=O)c1ccccc1)[n+]2[O-] | 99 | –
1.1 | O=C(c1cccs1)c1c(C(F)(F)F)[n+]([O-])c2ccccc2[n+]1[O-] | 100 | CC50 [3]: 4.69 µM; selectivity ratio [4]: 4.3
0.79 | O=C(c1c(C(F)(F)F)[n+]([O-])c2ccccc2[n+]1[O-])N1CCN(c2ccc(Cl)cc2)CC1 | 100 | CC50 [3]: 8.25 µM; selectivity ratio [4]: 10.4
0.76 | O=C(c1c(C(F)(F)F)[n+]([O-])c2ccccc2[n+]1[O-])N1CCN(c2ccccc2)CC1 | 100 | CC50 [3]: 9.51 µM; selectivity ratio [4]: 12.5
0.5 | CCC(=O)c1c(C(F)(F)F)[n+]([O-])c2cc(F)c(F)cc2[n+]1[O-] | 100 | –
